Experimental data taken from ChEMBL document CHEMBL5653624 (Biochem Pharmacol, 2016).
Calls of active or inactive are those of the source. The rule behind the calls is not given here.

What was measured:
[1] = biological target: T1, Histone deacetylase 3 (Mus musculus) (UniProt O88895); assay: Inhibition of HDAC3 in mouse RAW264.7 cells assessed as effect on LPS/IFNgamma-induced NF-kappaB p65 nuclear translocation preincubated for 20 hrs followed by LPS/IFNgamma stimulation and measured after 1 hr by Western blot analysis; assay type: cell-based
T1 sequence (whole entry): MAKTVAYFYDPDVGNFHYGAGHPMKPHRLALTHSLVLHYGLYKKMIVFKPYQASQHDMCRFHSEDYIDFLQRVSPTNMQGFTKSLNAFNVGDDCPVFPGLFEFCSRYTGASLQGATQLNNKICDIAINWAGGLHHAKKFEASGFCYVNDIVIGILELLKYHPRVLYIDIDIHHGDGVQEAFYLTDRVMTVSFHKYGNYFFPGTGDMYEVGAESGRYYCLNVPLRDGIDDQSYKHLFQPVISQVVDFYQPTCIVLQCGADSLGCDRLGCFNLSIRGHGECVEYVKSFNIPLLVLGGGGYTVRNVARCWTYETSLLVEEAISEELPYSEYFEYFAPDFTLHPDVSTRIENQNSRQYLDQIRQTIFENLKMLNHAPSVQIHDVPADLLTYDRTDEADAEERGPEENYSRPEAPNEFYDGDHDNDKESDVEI
Outline: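 After 20 h inhibitor then 1 h LPS/IFNγ, RAW 264.7 cells fractionated into nuclear and cytosolic parts and immunoblotted for NF-κB p65; PARP-1 and β-actin as internal controls; densitometry as fold change versus LPS/IFNγ-treated control; 4 independent experiments, mean ± SD.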

[2] = biological target: T1, Histone deacetylase 3 (Mus musculus); assay: Inhibition of HDAC3 in mouse RAW264.7 cells assessed as effect on histone H4 acetylation measured after 20 hrs by Western blot analysis; assay type: cell-based
Outline: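 Histones extracted from RAW 264.7 cells after 20 h inhibitor treatment, protein quantified by micro BCA (BSA standard), and H3 and H4 acetylation assessed by Western blot versus vehicle-treated cells.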

[3] = system: RAW264.7; assay: Antiinflammatory activity in mouse RAW264.7 cells assessed as effect on LPS/IFNgamma-induced IL-10 gene expression at 1 uM preincubated for 20 hrs followed by LPS/IFNgamma stimulation and measured after 4 hrs by RT-qPCR analysis; assay type: functional, cell-based; conditions: time 24.0 hrs
Outline: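 RAW 264.7 macrophages in DMEM/10% FBS received 1 μM RGFP966 for 20 h, with LPS/IFNγ for the last 4 h. Washed with cold DPBS, total RNA isolated, integrity checked by 28S/18S. RT-qPCR by comparative Ct (2−ΔΔCt), fold change versus LPS/IFNγ control. Mean ± SD of 3–5 independent experiments.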

[4] = biological target: T1, Histone deacetylase 3 (Mus musculus); assay: Inhibition of HDAC3 in mouse RAW-Blue cells assessed as effect on NF-kappaB p65 transcriptional activity measured after 16 hrs by SEAP reporter gene assay; assay type: cell-based
Outline: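 RAW-Blue cells (RAW 264.7-derived, stably expressing an NF-κB/AP-1-inducible secreted embryonic alkaline phosphatase) exposed to inhibitor for 20 h total, with 10 ng/ml LPS plus 10 ng/ml IFNγ added for the final 4 h. Supernatant mixed with QUANTI-Blue medium, 37 °C 1–2 h in the dark, absorbance 630 nm; reported as % of control.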

[5] = system: HASMC; assay: Cytotoxicity against HASMC cells assessed as reduction in cell viability at 2 uM measured after 20 hrs by MTS assay; assay type: toxicity, cell-based; conditions: human
Outline: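 MTS viability assay. RAW 264.7 cells seeded at 25,000 cells/cm2; HBE and hASM cells at 70% confluency and serum-starved for 24 h. Exposure for 20 h with LPS/IFNγ stimulation. MTS reagent added for 1 h at 37 °C in the dark, absorbance read at 490 nm. LPS/IFNγ-stimulated cells without inhibitor set at 100%.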

[6] = biological target: T1, Histone deacetylase 3 (Mus musculus); assay: Inhibition of HDAC3 in mouse RAW264.7 cells assessed as effect on LPS/IFNgamma-induced IkappaBalpha activation preincubated for 20 hrs followed by LPS/IFNgamma stimulation and measured after 1 hr by Western blot analysis; assay type: cell-based
[7] = system: Lung; assay: Antiinflammatory activity in C57bl/6 mouse precision-cut lung slices assessed as upregulation of LPS/IFNgamma-induced Fizz1 gene expression at 1 to 10 uM preincubated for 20 hrs followed by LPS/IFNgamma stimulation and measured after 4 hrs by RT-qPCR analysis; assay type: functional, tissue-based; conditions: dose 1-10 µM, time 24.0 hrs
Outline: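 PCLS, 250 μm thick, cut from agarose-filled lungs of male C57bl/6 mice (24–28 g, 8–10 weeks). Three slices per well at 37 °C, 5% CO2. Slices received RGFP966 at 1 and 10 μM final for 20 h, with 10 ng/ml LPS and 10 ng/ml IFNγ stimulation. RNA isolated; RT-qPCR fold change versus LPS/IFNγ control by 2−ΔΔCt. Mean ± SD, n = 3–5.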

[8] = system: RAW264.7; assay: Effect on HDAC3-NFkappaB p65 protein-protein interaction in LPS/IFNgamma-stimulated mouse RAW264.7 cells at 1 uM preincubated for 20 hrs followed by LPS/IFNgamma stimulation and measured after 1 hr by immunoprecipitation analysis; assay type: cell-based
Outline: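 RAW 264.7 cells treated for 20 h, then LPS/IFNγ-stimulated. Lysates rotated 4 h at 4 °C and cleared. NF-κB p65 immunoprecipitated with mouse monoclonal antibody overnight at 4 °C, then Protein A/G agarose for 6 h at 4 °C, followed by washes. Immunoblot for HDAC 3, densitometry normalized to NF-κB p65. Mean ± SD of 3 experiments.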

[9] = system: HASMC; assay: Antiinflammatory activity in HASMC cells assessed as effect on LPS/IFNgamma-induced iNOS gene expression at 2 uM […] and measured after 4 hrs by RT-qPCR analysis; assay type: functional, cell-based; conditions: Homo sapiens
Outline: (§1)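 HBE cells (passage 73–103) or immortalized hASM cells (2–3 donors, passage 27–35), serum-starved. Then 2 μM RGFP966 for 20 h, with LPS/IFNγ for the last 4 h. Total RNA isolated; RT-qPCR by 2−ΔΔCt, fold change versus LPS/IFNγ control. Mean ± SD of 3–5 independent experiments.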

[10] = Toxicity in C57bl/6 mouse precision-cut lung slices assessed as effect on tissue viability up to 10 uM measured after 20 hrs by LDH release assay; assay type: tissue-based
Outline: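 PCLS (250 μm) from male C57bl/6 mice, agarose-filled lungs, washed four times, 3 slices/well at 37 °C 5% CO2; inhibitor at 1 and 10 μM for 20 h. LDH in medium measured on automatic analyzer, expressed relative to maximal release from 3 slices lysed with 1% Triton X-100 (30 min, 37 °C).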

[11] = system: HASMC; assay: Antiinflammatory activity in HASMC cells assessed as effect on LPS/IFNgamma-induced IL-12b gene expression at 2 uM […] and measured after 4 hrs by RT-qPCR analysis; assay type: functional, cell-based; conditions: Homo sapiens; outline: as §1
[12] = system: HBE; assay: Antiinflammatory activity in HBE cells assessed as effect on LPS/IFNgamma-induced IL-1beta gene expression at 2 uM […] by RT-qPCR analysis; assay type: functional, cell-based; conditions: Homo sapiens; outline: as §1
[13] = biological target: T1, Histone deacetylase 3 (Mus musculus); assay: Effect on HDAC3 nuclear localization in LPS/IFNgamma-stimulated mouse RAW264.7 cells preincubated for 20 hrs followed by LPS/IFNgamma stimulation and measured after 1 hr by Western blot analysis; assay type: cell-based
Outline: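 RAW 264.7 cells treated for 20 h, then 1 h LPS/IFNγ, and fractionated into nuclear and cytosolic parts. Fractions immunoblotted, with PARP-1 and β-actin as internal controls. Densitometry with vehicle control set at 100%. Mean ± SD of 3–4 independent experiments.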

inhibition [1]: inactive
inhibition [2]: inactive
inhibition [4]: inactive
inhibition [6]: inactive
Activity [13]: inactive
SMILES: Nc1cc(F)ccc1NC(=O)/C=C/c1cnn(C/C=C/c2ccccc2)c1
Activity [3]: inactive
Activity [5]: Non-Toxic
Activity [7]: Active
Activity [8]: inactive
Activity [9]: inactive
Activity [10]: Non-Toxic
Activity [11]: inactive
Activity [12]: inactive
